The source made the active and inactive calls. The rule behind the calls is not given here.
How the values were obtained:
HL-60 = test: Cytotoxicity against human HL60 cells after 3 days; assay type: functional, cell-based
Procedure, shortened: (§1)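 HL60 (leukaemia), A549 (lung) and BEL-7402 (liver) human tumour cells exposed to compounds for 3 days; viability read by MTT assay and SRB assay; IC50 (half-maximal inhibitory concentration) reported.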

Bel-7402 = test: Cytotoxicity against human Bel7402 cells after 3 days; assay type: functional, cell-based; procedure, shortened: as §1
A549 [1] = test: Cytotoxicity against human A549 cells after 3 days; assay type: functional, cell-based; procedure, shortened: as §1
A549 [2] = test: Cell cycle arrest in human A549 cells assessed as accumulation at S phase at 25 nM after 24 hrs by flow cytometry (reference value: 27.52%)
A549 [3] = test: Cell cycle arrest in human A549 cells assessed as accumulation at G2/M phase at 25 nM after 24 hrs by flow cytometry (reference value: 10.34%)
A549 [4] = test: Cell cycle arrest in human A549 cells assessed as accumulation at G0/G1 phase at 25 nM after 24 hrs by flow cytometry (reference value: 62.14%)
[5] = target: T1, DNA topoisomerase 1 (Homo sapiens) (UniProt P11387); test: Inhibition of topoisomerase 1-mediated relaxation of supercoiled pBR322 DNA at 6.25 to 100 uM after 30 mins by […]
T1 sequence (whole entry): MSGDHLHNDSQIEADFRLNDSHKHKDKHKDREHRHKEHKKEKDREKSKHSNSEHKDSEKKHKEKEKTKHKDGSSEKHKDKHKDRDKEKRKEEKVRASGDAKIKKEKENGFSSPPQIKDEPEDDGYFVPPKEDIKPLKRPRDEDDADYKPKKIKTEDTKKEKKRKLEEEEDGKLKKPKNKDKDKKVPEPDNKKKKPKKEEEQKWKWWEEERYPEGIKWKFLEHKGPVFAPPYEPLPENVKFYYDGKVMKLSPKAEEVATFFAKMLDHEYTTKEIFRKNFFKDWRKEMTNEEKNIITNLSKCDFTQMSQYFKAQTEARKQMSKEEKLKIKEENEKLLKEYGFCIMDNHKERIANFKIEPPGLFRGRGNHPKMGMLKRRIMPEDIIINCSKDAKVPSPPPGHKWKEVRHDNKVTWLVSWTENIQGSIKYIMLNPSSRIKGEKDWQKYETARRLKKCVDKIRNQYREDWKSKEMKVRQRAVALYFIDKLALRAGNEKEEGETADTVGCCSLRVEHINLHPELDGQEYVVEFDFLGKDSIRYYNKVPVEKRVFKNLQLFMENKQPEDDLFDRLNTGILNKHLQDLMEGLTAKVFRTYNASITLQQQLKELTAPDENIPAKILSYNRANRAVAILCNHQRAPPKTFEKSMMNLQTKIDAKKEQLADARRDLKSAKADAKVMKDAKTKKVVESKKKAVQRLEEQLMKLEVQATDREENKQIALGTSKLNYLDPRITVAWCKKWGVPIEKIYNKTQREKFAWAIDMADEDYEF
Procedure, shortened: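 Supercoiled pBR322 DNA incubated with topoisomerase I (1 unit) with or without drug, 37 °C, 30 min; stopped with 10% SDS; products resolved on 1% agarose gel, supercoiled versus relaxed bands scored; camptothecin as reference.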

A549 [6] = test: Cell cycle arrest in human A549 cells assessed as accumulation at G2/M phase at 50 uM after 24 hrs by flow cytometry (reference value: 10.34%); assay type: functional
A549 [7] = test: Cell cycle arrest in human A549 cells assessed as accumulation at G2/M phase at 12.5 uM after 24 hrs by flow cytometry (reference value: 10.34%); assay type: functional
A549 [8] = test: Cell cycle arrest in human A549 cells assessed as accumulation at S phase at 12.5 uM after 24 hrs by flow cytometry (reference value: 27.52%); assay type: functional
A549 [9] = test: Cell cycle arrest in human A549 cells assessed as accumulation at S phase at 50 uM after 24 hrs by flow cytometry (reference value: 27.52%); assay type: functional
A549 [10] = test: Cell cycle arrest in human A549 cells assessed as accumulation at G0/G1 phase at 50 uM after 24 hrs by flow cytometry (reference value: 62.14%); assay type: functional
A549 [11] = test: Cell cycle arrest in human A549 cells assessed as accumulation at G0/G1 phase at 12.5 uM after 24 hrs by flow cytometry (reference value: 62.14%); assay type: functional
[12] = Chemical stability of the compound in phosphate saline buffer at pH 7.4 at 50 umol/L by HPLC analysis; assay type: physicochemical; conditions: pH 7.4, 50 µM
Procedure, shortened: (§2)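 Lactone stability followed by HPLC with fluorescence detection; drug at 50 μmol/L incubated at pH 7.4, 37 °C in PBS, PBS with human serum albumin, or human blood; each point mean of three determinations, uncertainty 10% or less.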

[13] = Chemical stability of the compound in phosphate saline buffer at pH 7.4 at 50 umol/L by HPLC analysis in presence of HAS; assay type: physicochemical; conditions: pH 7.4, 50 µM; procedure, shortened: as §2
[14] = Chemical stability of the compound in phosphate saline buffer at pH 7.4 at 50 umol/L by HPLC analysis in presence of human blood; assay type: physicochemical; conditions: pH 7.4, 50 µM; procedure, shortened: as §2

Row | SMILES | IC50 (HL-60; Homo sapiens, HL-60, 72 h) [nM] | IC50 (Bel-7402; Homo sapiens, Bel-7402, 72 h) [nM] | IC50 (A549 [1]; Homo sapiens, A549, 72 h) [nM] | also measured
1 | CC[C@@]1(O)C(=O)OCc2c1cc1n(c2=O)Cc2cc3cc(-c4cnc5ccccc5c4)ccc3nc2-1 | 1440 | 6590 | 5950 | 
2 | CC[C@@]1(O)C(=O)OCc2c1cc1n(c2=O)Cc2cc3cc(-c4cccs4)ccc3nc2-1 | 48 | 80 | 10 | 
3 | CC[C@@]1(O)C(=O)OCc2c1cc1n(c2=O)Cc2cc3cc(-c4ccc(C(=O)OC)cc4)ccc3nc2-1 | 280 | 650 | 510 | 
4 | CC[C@@]1(O)C(=O)OCc2c1cc1n(c2=O)Cc2cc3cc(-c4ccc(OC)cc4)ccc3nc2-1 | 780 | 5890 | 500 | 
5 | CC[C@@]1(O)C(=O)OCc2c1cc1n(c2=O)Cc2cc3cc(-c4cccc(C(=O)OC)c4)ccc3nc2-1 | 49 | 5120 | 23 | 
6 | CC[C@@]1(O)C(=O)OCc2c1cc1n(c2=O)Cc2cc3c(CN(C)C)c(O)ccc3nc2-1 [TOPOTECAN] | 52 | 470 | 71 | Activity (A549 [2]): 24.95%; Activity (A549 [3]): 35.02%; Activity (A549 [4]): 40.04%
7 | CC[C@@]1(O)C(=O)OCc2c1cc1n(c2=O)Cc2cc3cc(-c4ccncc4)ccc3nc2-1 [listing 1 of 2 here] |  |  |  | inhibition [5]: Active
8 | CC[C@@]1(O)C(=O)OCc2c1cc1n(c2=O)Cc2cc3cc(-c4cccc(Cl)c4)ccc3nc2-1 | 100 | 930 | 67 | 
9 | CC[C@@]1(O)C(=O)OCc2c1cc1n(c2=O)Cc2cc3cc(-c4ccsc4)ccc3nc2-1 | 37 | 230 | 12 | 
10 | CC[C@@]1(O)C(=O)OCc2c1cc1n(c2=O)Cc2cc3cc(-c4ccncc4)ccc3nc2-1.Cl |  |  |  | IC50 (HL-60; hl-60): 21 nM; Activity (A549 [6]): 80.09%; Activity (A549 [2]): 22%; Activity (A549 [7]): 28.07%; Activity (A549 [8]): 15.74%; Activity (A549 [3]): 46.71%; Activity (A549 [9]): 0%; Activity (A549 [10]): 19.91%; IC50 (Bel-7402; bel-7402): 460 nM; Activity (A549 [4]): 31.29%; IC50 (A549 [1]; a549): 62 nM; Activity (A549 [11]): 56.19%
11 | CC[C@@]1(O)C(=O)OCc2c1cc1n(c2=O)Cc2cc3cc(-c4ccc(O)cc4)ccc3nc2-1 | 20 | 1050 | 140 | 
12 | CC[C@@]1(O)C(=O)OCc2c1cc1n(c2=O)Cc2cc3cc(-c4cccc(N(C)C)c4)ccc3nc2-1 | 13 | 180 | 40 | 
13 | CC[C@@]1(O)C(=O)OCc2c1cc1n(c2=O)Cc2cc3cc(-c4ccncc4)ccc3nc2-1 [listing 2 of 2 here] |  | 420 | 67 | IC50 (HL-60; hl-60): 9 nM; Activity (A549 [6]): 63.43%; Activity (A549 [2]): 16.74%; Activity (A549 [7]): 22.22%; Stability [12]: Stable; Activity (A549 [8]): 18.18%; Stability [13]: Stable; Activity (A549 [3]): 38.41%; Activity (A549 [9]): 14.24%; Activity (A549 [10]): 22.33%; Activity (A549 [4]): 44.85%; Stability [14]: Stable; Activity (A549 [11]): 59.61%
14 | CC[C@@]1(O)C(=O)OCc2c1cc1n(c2=O)Cc2cc3cc(-c4ccc(Cl)cc4)ccc3nc2-1 | 300 | 3120 | 320 | 
15 | CC[C@@]1(O)C(=O)OCc2c1cc1n(c2=O)Cc2cc3cc(-c4ccccc4Cl)ccc3nc2-1 | 590 | 2460 | 1120 | 
16 | CC[C@@]1(O)C(=O)OCc2c1cc1n(c2=O)Cc2cc3cc(-c4ccc(C(=O)O)cc4)ccc3nc2-1 | 1450 | 13800 | 11600 | 
17 | CC[C@@]1(O)C(=O)OCc2c1cc1n(c2=O)Cc2cc3cc(-c4ccccc4N(C)C)ccc3nc2-1 | 160 | 1530 | 230 | 
18 | CC[C@@]1(O)C(=O)OCc2c1cc1n(c2=O)Cc2cc3cc(-c4ccc(N(C)C)cc4)ccc3nc2-1 | 2880 | 36500 | 2680 | 
19 | CC[C@@]1(O)C(=O)OCc2c1cc1n(c2=O)Cc2cc3cc(-c4cccnc4)ccc3nc2-1 | 32 | 380 | 68 | 

Source: ChEMBL document CHEMBL1759959, “Synthesis and antitumor activity of 10-arylcamptothecin derivatives” (Bioorg Med Chem Lett, 2011)
